We go through 13 compounds from ChEMBL document CHEMBL4425193 (Bioorg Med Chem, 2016).

In test [1] the test system is HCC4017. The test can be described thus: Cytotoxicity against human HCC4017 cells at 0.1 to 100 uM after 1 day by MTS assay. Type of test: functional, cell-based. In a few lines: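 HCC4017 lung cancer cells were seeded in clear-bottom 96-well plates. On day 2 they were exposed to compound in RPMI with 10% FBS containing 3% BSA, at eight graded concentrations from 0.1 μM to 100 μM, each in triplicate. On day 3 MTS reagent was added and absorbance was read at 490 nm.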
A general note: Tetrazolium dyes change colour on reduction, which living cells bring about.

Test [2] in a line: Displacement of FITC-labeled PPS1D1 from lipid phosphatidylserine assessed as remaining fluorescence at 1 uM incubated for 1 hr by ELISA-like competitive binding assay. A digest of the protocol:
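Lipid PS in hexane (10 μg/ml) was coated into wells and dried at room temperature. Wells were blocked with 1% BSA/PBS for 1 h, then saturated with 200 nM FITC-PPS1D1 in blocking buffer for 1 h at room temperature and washed. Competitor at 1 μM was added for 1 h. After PBS washes, remaining fluorescence was read at 520 nm.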

In test [3] the test system is HCC4017. As to the kind of experiment: Cytotoxicity against human HCC4017 cells at 30 uM after 1 day by MTS assay. Type of test: functional, cell-based. A digest of the protocol: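 HCC4017 cells were plated in 96-well format. On the second day compound was added in RPMI/10% FBS with 3% BSA, and each concentration was run in triplicate. MTS reagent was added on day 3 and absorbance was read at 490 nm. The absorbance values at the 30 μM treatment were taken for this readout.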

The test system of test [4] is HCC4017. As to the kind of experiment: Cytotoxicity against human HCC4017 cells at 30 uM after 1 day by MTS assay.
Test [5] relates to NCI-H460. The test can be described thus: Cytotoxicity against human H460 cells after 1 day by MTS assay. In kind it is functional, cell-based. The conditions noted are these: NCI-H460, 24 h.
Test [6] has as its system HCC4017. As to the kind of experiment: Cytotoxicity against human HCC4017 cells after 1 day by MTS assay. In kind it is functional, cell-based. The conditions noted are these: HCC4017, 24 h.

Calls of active or inactive are those of the source. The calls are words filed in the database; no cut-off is given here. Positions of bridges follow the written chain, without caps; N, C: chain ends. Non-standard residues stand in square brackets, D forms with d. Residues, ends and D or L forms follow the SMILES beside them. Chains are numbered I, II in the order given. ξ: configuration not given here. Gly(N-piperonyl) = O=C(O)CNCc1ccc2c(c1)OCO2; N(4-MeOBn)Gly = COc1ccc(CNCC(=O)O)cc1; Nrpe = C[C@@H](NCC(=O)O)c1ccccc1; Nlys = NCCCCNCC(=O)O; ξK = NCCCCC(N)C(=O)O

By IC50 is commonly meant the concentration that inhibits the measured activity by half.

In the case of `CSCC[C@H](NC(=O)[C@@H](CCCCN)NC(=O)[C@@H](N)CCCCN)C(=O)NCCCCC(NC(=O)[C@H](CCSC)NC(=O)[C@@H](CCCCN)NC(=O)[C@@H](N)CCCCN)C(N)=O` (stereo partly drawn), the result in test [1] was inactive. Besides, in test [2], the inhibition entry was “inactive”.
Turning to `COc1ccc(CN(CC(=O)N(CCCCN)CC(=O)N[C@@H](CCCCN)C(=O)N[C@H](CCCCN)C(=O)N[C@@H](CCSC)C(=O)NCCCCC(NC(=O)[C@H](CCSC)NC(=O)[C@@H](CCCCN)NC(=O)[C@H](CCCCN)NC(=O)CN(CCCCN)C(=O)CN(Cc2ccc(OC)cc2)C(=O)CN(C(=O)CNCc2ccc3c(c2)OCO3)[C@H](C)c2ccccc2)C(N)=O)C(=O)CN(C(=O)CNCc2ccc3c(c2)OCO3)[C@H](C)c2ccccc2)cc1` (stereo partly drawn), in test [1], the outcome was inactive. The inhibition entry in test [2] was “inactive”.
In the case of `COc1ccc(CNCC(=O)N(CCCCN)CC(=O)N[C@@H](CCCCN)C(=O)N[C@H](CCCCN)C(=O)N[C@@H](CCSC)C(=O)NCCCCC(NC(=O)[C@H](CCSC)NC(=O)[C@@H](CCCCN)NC(=O)[C@H](CCCCN)NC(=O)CN(CCCCN)C(=O)CNCc2ccc(OC)cc2)C(N)=O)cc1` (stereo partly drawn), the result in test [1] was inactive. Besides, the inhibition entry in test [2] is “inactive”.
Consider `CSCC[C@H](NC(=O)[C@@H](CCCCN)NC(=O)[C@H](CCCCN)NC(=O)CNCCCCN)C(=O)NCCCCC(NC(=O)[C@H](CCSC)NC(=O)[C@@H](CCCCN)NC(=O)[C@H](CCCCN)NC(=O)CNCCCCN)C(N)=O` (stereo partly drawn), for which the result in test [1] was inactive. In addition, the inhibition result in test [2] was “inactive”.
With `C=CCNCC(=O)N(CCOC)CC(=O)N(CC=C)CC(=O)N(CCOC)CC(=O)N(CC=C)CC(=O)NCC(=O)N[C@H](CCCCN)C(=O)N[C@@H](CCSC)C(=O)NCCCCC(NC(=O)[C@H](CCSC)NC(=O)[C@@H](CCCCN)NC(=O)CNC(=O)CN(CC=C)C(=O)CN(CCOC)C(=O)CN(CC=C)C(=O)CN(CCOC)C(=O)CNCC=C)C(N)=O` (stereo partly drawn), the outcome in test [1], in test [3] and in test [4] was inactive. In test [2], the inhibition entry was “inactive”.
For `COc1ccc(CN(CC(=O)N(CCCCN)CC(=O)N[C@@H](CCCCN)C(=O)N[C@H](CCCCN)C(=O)N[C@@H](CCSC)C(=O)NCCCCC(NC(=O)[C@H](CCSC)NC(=O)[C@@H](CCCCN)NC(=O)[C@H](CCCCN)NC(=O)CN(CCCCN)C(=O)CN(Cc2ccc(OC)cc2)C(=O)CN[C@H](C)c2ccccc2)C(N)=O)C(=O)CN[C@H](C)c2ccccc2)cc1` (stereo partly drawn), the result in test [1] was inactive. For the same compound, the inhibition entry in test [2] was “inactive”.
Turning to `COc1ccc(CN(CC(=O)N(CCCCN)CC(=O)N[C@@H](CCCCN)C(=O)N[C@H](CCCCN)C(=O)N[C@@H](CCSC)C(=O)NCCCCC(NC(=O)[C@H](CCSC)NC(=O)[C@@H](CCCCN)NC(=O)[C@H](CCCCN)NC(=O)CN(CCCCN)C(=O)CN(Cc2ccc(OC)cc2)C(=O)CN(C(=O)CN(Cc2ccc3c(c2)OCO3)C(=O)CN[C@H](C)c2ccccc2)[C@H](C)c2ccccc2)C(N)=O)C(=O)CN(C(=O)CN(Cc2ccc3c(c2)OCO3)C(=O)CN[C@H](C)c2ccccc2)[C@H](C)c2ccccc2)cc1` (stereo partly drawn), the IC50 in test [5] and in test [6] was 5 to 10 µM in each case. The outcome in test [1], in test [3] and in test [4] was Active. The inhibition result in test [2] is “Active”.
As for `COc1ccc(CN(CC(=O)N(CCCCN)CC(=O)N[C@@H](CCCCN)C(=O)N[C@H](CCCCN)C(=O)N[C@@H](C)C(=O)NCCCCC(NC(=O)[C@H](C)NC(=O)[C@@H](CCCCN)NC(=O)[C@H](CCCCN)NC(=O)CN(CCCCN)C(=O)CN(Cc2ccc(OC)cc2)C(=O)CN(C(=O)CN(Cc2ccc3c(c2)OCO3)C(=O)CN[C@H](C)c2ccccc2)[C@H](C)c2ccccc2)C(N)=O)C(=O)CN(C(=O)CN(Cc2ccc3c(c2)OCO3)C(=O)CN[C@H](C)c2ccccc2)[C@H](C)c2ccccc2)cc1` (stereo partly drawn), the outcome in test [3] and in test [4] was Active.
In the case of `CSCC[C@H](NC(=O)[C@@H](CCCCN)NC(=O)[C@H](CCCCN)NC(=O)CN(CCCCN)C(=O)CN(C)C(=O)CN(C(=O)CN(Cc1ccc2c(c1)OCO2)C(=O)CN[C@H](C)c1ccccc1)[C@H](C)c1ccccc1)C(=O)NCCCCC(NC(=O)[C@H](CCSC)NC(=O)[C@@H](CCCCN)NC(=O)[C@H](CCCCN)NC(=O)CN(CCCCN)C(=O)CN(C)C(=O)CN(C(=O)CN(Cc1ccc2c(c1)OCO2)C(=O)CN[C@H](C)c1ccccc1)[C@H](C)c1ccccc1)C(N)=O` (stereo partly drawn), the outcome in test [3] and in test [4] was inactive. Further, the inhibition entry in test [2] was “inactive”.
In the case of `COc1ccc(CN(CC(=O)N(CCCCN)CC(=O)N[C@@H](CCCCN)C(=O)N[C@@H](C)C(=O)N[C@@H](CCSC)C(=O)NCCCCC(NC(=O)[C@H](CCSC)NC(=O)[C@H](C)NC(=O)[C@H](CCCCN)NC(=O)CN(CCCCN)C(=O)CN(Cc2ccc(OC)cc2)C(=O)CN(C(=O)CN(Cc2ccc3c(c2)OCO3)C(=O)CN[C@H](C)c2ccccc2)[C@H](C)c2ccccc2)C(N)=O)C(=O)CN(C(=O)CN(Cc2ccc3c(c2)OCO3)C(=O)CN[C@H](C)c2ccccc2)[C@H](C)c2ccccc2)cc1` (stereo partly drawn) (I: H-[Nrpe][Gly(N-piperonyl)][Nrpe][N(4-MeOBn)Gly][Nlys]KAM[ξK]-NH2 / II: H-[Nrpe][Gly(N-piperonyl)][Nrpe][N(4-MeOBn)Gly][Nlys]KAM; amide I:9-II:C), the result in test [3] and in test [4] was inactive. In test [2], the inhibition result is “inactive”.
Turning to `COCCN(CC(=O)N[C@@H](CCCCN)C(=O)N[C@H](CCCCN)C(=O)N[C@@H](CCSC)C(=O)NCCCCC(NC(=O)[C@H](CCSC)NC(=O)[C@@H](CCCCN)NC(=O)[C@H](CCCCN)NC(=O)CN(CCOC)C(=O)CN(Cc1ccc(OC)cc1)C(=O)CN(C(=O)CN(Cc1ccc2c(c1)OCO2)C(=O)CN[C@H](C)c1ccccc1)[C@H](C)c1ccccc1)C(N)=O)C(=O)CN(Cc1ccc(OC)cc1)C(=O)CN(C(=O)CN(Cc1ccc2c(c1)OCO2)C(=O)CN[C@H](C)c1ccccc1)[C@H](C)c1ccccc1` (stereo partly drawn), in test [1], the result was Active.
As for `C=CCN(CC(=O)N[C@@H](CCCCN)C(=O)N[C@H](CCCCN)C(=O)N[C@@H](CCSC)C(=O)NCCCCC(NC(=O)[C@H](CCSC)NC(=O)[C@@H](CCCCN)NC(=O)[C@H](CCCCN)NC(=O)CN(CC=C)C(=O)CN(Cc1ccc(OC)cc1)C(=O)CN(C(=O)CN(Cc1ccc2c(c1)OCO2)C(=O)CN[C@H](C)c1ccccc1)[C@H](C)c1ccccc1)C(N)=O)C(=O)CN(Cc1ccc(OC)cc1)C(=O)CN(C(=O)CN(Cc1ccc2c(c1)OCO2)C(=O)CN[C@H](C)c1ccccc1)[C@H](C)c1ccccc1` (stereo partly drawn), the outcome in test [1] was Active.
On to `COc1ccc(CN(CC(=O)N(CCCCN)CC(=O)N[C@@H](CCCCN)C(=O)N[C@H](CCCCN)C(=O)N[C@@H](CCSC)C(=O)NCCCCC(NC(=O)[C@H](CCSC)NC(=O)[C@@H](CCCCN)NC(=O)[C@H](CCCCN)NC(=O)CN(CCCCN)C(=O)CN(Cc2ccc(OC)cc2)C(=O)CN(C)C(=O)CN(Cc2ccc3c(c2)OCO3)C(=O)CN[C@H](C)c2ccccc2)C(N)=O)C(=O)CN(C)C(=O)CN(Cc2ccc3c(c2)OCO3)C(=O)CN[C@H](C)c2ccccc2)cc1` (stereo partly drawn), for which the outcome in test [3] and in test [4] was inactive. Also, in test [2], the inhibition result is “inactive”.
